High-throughput results deposited in PubChem BioAssay by Broad Institute.
Ecoli rRNA inh: reduced GFP signal of wild-type E. coli, primary screen, bacterial rRNA inhibitor project, GFP/RFP fluorescence, OD600, single point | 1.6% of 350,000 active | E. coli WT GFP vs humanized-ribosome RFP mutants, 24 h; active compounds read low; DMSO median 0, no signal -100 | GFP signal change (wild-type ribosome), % (no concentration beside the values) | AID 720706, 2013;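 active = significant combined selectivity score with lowered wild-type GFP, culture density cut under 30%, mutant RFP and density less affected; inactive = any of these conditions unmet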
PGC1a acetyl inh: inhibitors of PGC1a acetylation signal, primary screen, cell-based, U2OS, AlphaScreen, inhibitor mode. AlphaScreen anti-acetyl-lysine; with virally co-expressed GCN5 acetyltransferase. inhibition, % at 15.6 µM. 0.17% of 350,000 active. AID 651687, 2012;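 active = every replicate shows inhibition of at least 40%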;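 note: 0% = neutral control wells and 100% = positive control wells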
FGF22 binding: binders of human FGF22 protein, primary screen, FGF22 synaptogenesis inhibitor project, biophysical, thermal shift, single point | Fibroblast growth factor 22 (Homo sapiens), Q9HCT0 | recombinant FGF22 thermal shift, SYPRO orange fluorescence; percent of sucrose octasulfate shift, DMSO zero | activity (Tm shift, normalised), % at 9.99 µM | 1.5% of 340,000 active;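 active = mean Tm shift, scaled 0 neutral to 100 positive control, at about 1.3% or above, every replicate too, limit read from the data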
HIV Env fusion: inhibitors of HIV-1 Env-driven cell-cell fusion, primary screen, HeLa-JRFL effector, CEM21 target cells, luciferase; 1.1% of 360,000 active; inhibition, % at 12.3 µM;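 active = mean replicate inhibition score of at least 50 and every replicate individually at or above 50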;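 note: 0% = plate neutral controls and 100% = maraviroc near 300 nM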
ERAP1 HTS inh: human ERAP1 aminopeptidase inhibitors, primary screen, biochemical, single point, plate reader | Endoplasmic reticulum aminopeptidase 1 (Homo sapiens), Q9NZ08 | 0.15% of 340,000 active | inhibition, % at 10.7 µM | AID 652197, 2013 | recombinant ERAP1, Leu-AMC fluorescence, 60 min;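 active = mean replicate inhibition of at least 30%, or all replicates individually reaching that 30% level; inactive = mean below 30% and not every replicate reaching it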;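 note: 0% = neutral control wells and 100% = L-leucinethiol positive control wells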
Target sequence (Q9NZ08 whole entry, looked up): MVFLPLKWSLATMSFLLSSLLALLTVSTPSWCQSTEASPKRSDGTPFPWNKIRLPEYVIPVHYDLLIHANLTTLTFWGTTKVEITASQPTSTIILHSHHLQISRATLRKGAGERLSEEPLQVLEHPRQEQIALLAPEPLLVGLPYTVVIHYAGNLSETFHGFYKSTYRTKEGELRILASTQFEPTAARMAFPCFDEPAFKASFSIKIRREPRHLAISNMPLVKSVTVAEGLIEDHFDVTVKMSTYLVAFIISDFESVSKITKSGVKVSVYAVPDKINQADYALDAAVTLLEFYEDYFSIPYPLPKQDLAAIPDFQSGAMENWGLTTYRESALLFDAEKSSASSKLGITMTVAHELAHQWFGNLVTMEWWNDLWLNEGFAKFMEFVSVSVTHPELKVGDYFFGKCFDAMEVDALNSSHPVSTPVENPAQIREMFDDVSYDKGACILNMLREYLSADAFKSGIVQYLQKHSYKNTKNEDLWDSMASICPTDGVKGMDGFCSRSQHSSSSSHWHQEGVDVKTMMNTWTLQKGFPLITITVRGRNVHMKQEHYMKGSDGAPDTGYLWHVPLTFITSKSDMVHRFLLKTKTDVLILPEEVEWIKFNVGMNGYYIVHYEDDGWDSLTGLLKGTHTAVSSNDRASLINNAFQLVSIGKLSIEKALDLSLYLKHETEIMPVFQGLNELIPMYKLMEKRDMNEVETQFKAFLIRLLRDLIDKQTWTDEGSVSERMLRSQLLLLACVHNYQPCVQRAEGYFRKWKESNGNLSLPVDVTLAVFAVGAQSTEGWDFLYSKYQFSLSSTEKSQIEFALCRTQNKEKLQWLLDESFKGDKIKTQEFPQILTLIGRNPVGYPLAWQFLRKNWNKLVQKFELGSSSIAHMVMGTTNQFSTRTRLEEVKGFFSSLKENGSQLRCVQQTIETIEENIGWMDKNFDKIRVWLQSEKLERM
Cneo AK release: Cryptococcus neoformans cell lysis inducers, primary screen, AK release luminescence, single concentration; C. neoformans lysis, adenylate kinase release luminescence, 4 h; normalised: neutral wells 0, clomiphene wells 100; lysis activity, % at 15 µM; 0.2% of 360,000 active; AID 651654, 2012;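 active = mean lysis activity across replicates of at least 80%, whatever share of replicates individually reach that level; inactive = mean lysis activity below 80%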
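Assay system: C. neoformans cells. Amount: yeast cell density of 5 × 10^6 cells/mL. Technique: AK luminescence. Buffer or medium: YPD. Times: static 4 h at 37 °C with compound, 1 h detection. Dosing: single-point compound dose. Read-out: lysis from increased AK signal.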
Numbers without * were called inactive; . = not tested or not shown; [ ] = another dose, or the depositor's remark. An excerpt weighted towards active compounds, which were near 3.5% of everything screened.

SMILES	Ecoli rRNA inh	PGC1a acetyl inh	FGF22 binding	HIV Env fusion	ERAP1 HTS inh	Cneo AK release
CCOC(=O)C1(Cc2cccc(Cl)c2)CCCN(C(=O)c2cccnc2)C1 (stereo unspecified)	-10.0	96.7*	42.6	23.4	-0.9	.
CC(C)CC1NC(=O)N(CCCCN2C(=O)c3ccccc3C2=O)C1=O (stereo unspecified)	8.2	2.7	43.5*	11.8	-8.4	.
COc1ccc(C(=O)NNC(=O)CCCCC(=O)NNC(=O)c2ccc(OC)cc2)cc1	22.3	.	0.1	-7.1	-2.6	.
CCn1c(/C=C/c2ccccc2)nc2ccccc2c1=O	2.5	.	43.7*	16.5	-0.8	13.2
Cc1sc(NC(=O)c2ccco2)c(CN2CCCCC2)c1C	.	-18.6	.	-11.9	.	4.0
CCOc1cccc(C(=O)Nc2cccc(C(C)=O)c2)c1	.	1.5	.	-26.2	.	2.1
C[n+]1ccccc1/C=C/c1ccc2ncccc2c1	17.6	.	0.0	-13.2	40.3*	-1.4
COc1cc(C=C(c2nc3ccccc3s2)c2nc3ccccc3s2)cc(OC)c1O	.	.	.	-19.4	.	.
CN1c2ccc(-c3ccc(F)cc3)cc2[C@H]2[C@H](CCN2S(=O)(=O)c2cccc(F)c2)[C@H]1CO	1.8	10.6	0.0	.	-2.2	103.6*
COC(=O)c1ccccc1NC(=O)Nc1cccc(C)n1	.	.	43.1*	-7.2	-3.2	1.1
CCN1C(=O)[C@H]2[C@@H](c3ccc(C)cc3)N[C@]3(CCCN(Cc4ccc(C)cc4)C3=O)[C@H]2C1=O	.	-7.9	-0.1	-34.1	4.7	0.1
CCOc1cc(NC(=S)NCCc2ccccc2)c(OCC)cc1NC(C)=O	-0.3	0.3	43.4*	13.0	-6.7	.
Cn1cc(/C=C/C(=O)N2CCCC(C(=O)c3cccc(C(F)(F)F)c3)C2)cn1 (stereo unspecified)	-29.1*	0.7	0.2	-0.4	1.4	-0.8
Cc1nc(N2CCN(C(=O)c3cccs3)CC2)c2c3c(sc2n1)CCCC3	-27.4	.	.	.	2.8	8.5
CC(C)c1ccc(OCCCN2CCC(C(O)(c3ccccc3)c3ccccc3)CC2)cc1	-52.9	.	0.2	78.8*	-1.0	.
CC(C)c1onc(C(=O)Nc2cccc(Cl)c2)c1[N+](=O)[O-]	-10.1	.	43.4*	-13.1	-1.4	.
CCOc1cc(NC(=S)NCc2ccccc2)c(OCC)cc1NC(=O)C(C)C	3.6	-4.0	0.0	-7.8	-1.6	5.0
C[C@H]1CCCCO[C@H](CN(C)C(=O)Nc2ccc(C(F)(F)F)cc2)[C@@H](C)CN([C@@H](C)CO)C(=O)c2cc(NC(=O)c3ccccc3)ccc2O1	2.8	.	0.5	75.1*[16.7 µM]	-3.2	0.0
CC(=O)N1[C@H](C(=O)N2CCCCC2)[C@@H](CO)[C@@H]2Cn3c(ccc(C4=CCCC4)c3=O)[C@@H]21	5.1	.	0.0	.	1.2	1.6
CC(C)NC(=O)Nc1ccc2c(c1)C(=O)N([C@@H](C)CO)C[C@H](C)[C@@H](CN(C)C(=O)Nc1ccccc1)OCCCC[C@@H](C)O2	0.1	4.1	0.1	-24.0[16.7 µM]	0.1	-0.5
C=CCC[C@H](Cc1ccc(F)cc1)C(=O)O[C@H](CNC(=O)[C@@H](CC=C)CC(=O)N(CCO)Cc1ccccc1)c1ccccc1	24.5	-2.3	-0.5	129.2*	-1.2	-0.6
Clc1ccccc1CN1CCSCC1	15.0	47.1*	-0.2	9.8	-3.2	-2.3
Cc1nn(Cc2c(F)cccc2Cl)c(C)c1[N+](=O)[O-]	-5.7	4.0	0.2	-0.5	-4.9	1.9
CC1CCN(C(C)C(=O)Nc2ccccc2-c2ccccc2)CC1 (stereo unspecified)	.	-36.5	.	42.8	.	20.4
CCOC(=O)c1c(C)cc2c(CO)n[nH]c(=O)c2c1C	3.7	-0.5	-0.3	56.2*	0.3	0.8
SMILES	Ecoli rRNA inh	PGC1a acetyl inh	FGF22 binding	HIV Env fusion	ERAP1 HTS inh	Cneo AK release
Cc1nc(C(=O)NNC(=O)c2ccc(Cl)cc2)c(C(F)(F)F)o1	-29.8*	14.3	0.3	-2.2	4.1	-1.5
O=C(Cn1ncc(Cl)c(Cl)c1=O)N1CCN(S(=O)(=O)c2ccc3ccccc3c2)CC1	.	76.7*	.	-15.4	.	-3.4
O=[N+]([O-])c1ccc(-c2nc(NCc3ccccc3)c3ccccc3n2)cc1	6.1	.	-0.1	-1.0	-1.3	.
COc1ccc(OC)c(S(=O)(=O)Nc2cccc3ccccc23)c1	-25.4*	18.3	0.0	7.6	-0.8	2.3
COc1ccc(-c2cnc3c(c2)C(=O)N([C@@H](C)CO)C[C@H](C)[C@@H](CN(C)S(C)(=O)=O)O3)cc1	3.1	-10.2	-0.2	-16.0[16.7 µM]	-7.4	81.3*
CC(C)c1ccc(NC(=O)CN2C(=O)NC(Cc3c[nH]c4ccccc34)C2=O)cc1 (stereo unspecified)	1.8	-0.5	0.0	-4.7	3.5	-0.5
O=C(C[C@H]1C[C@H]2c3cc(NC(=O)Cc4ccncc4)ccc3O[C@H]2[C@H](CO)O1)NCC1CC1	-2.6	-16.9	0.1	-15.0[16.7 µM]	4.2	-9.7
CCc1ccc2[nH]c(=O)c(C(c3nnnn3Cc3ccc(OC)cc3)N3CCOCC3)cc2c1 (stereo unspecified)	.	-8.2	.	77.9*	.	0.2
O=C(Nc1ccccc1)N1CCc2c([nH]c3ccccc23)C1C(F)(F)F (stereo unspecified)	.	6.2	-0.1	2.7	-2.7	1.0
COc1ccccc1OCCCn1c(=O)sc2ccccc21	.	.	.	-319.7	.	-1.4
CC(=O)c1ccccc1NC(=O)COC(=O)c1ccccc1NC(=O)c1ccccc1	-8.2	.	16.5*	8.9	0.1	.
O=Cc1cn(CCOc2ccccc2)c2ccccc12	9.2	1.3	-0.1	20.4	1.1	-0.6
